One data set addresses Cytochrome P450 2D6 (Homo sapiens, UniProt P10635). Briefly: Inhibition of human recombinant CYP2D6 after 30 mins. It counts as ADME. The settings on record: recombinant enzyme, 0.5 h.
Data set [1] in a line: Selectivity ratio of IC50 for human cathepsin D to IC50 for Plasmodium falciparum plasmepsin-2.
The subject of data set [2] is Plasmodium chabaudi. The data set can be described thus: Antimalarial activity against Plasmodium chabaudi ASS infected in NIH mouse assessed as inhibition of parasitemia at 150 to 300 mg/kg, po qd for 4 days. It counts as functional. Conditions: dose mg/kg 150-300.
Data set [3] in a line: Selectivity ratio of IC50 for human cathepsin E to IC50 for Plasmodium falciparum plasmepsin-2.
Data set [4] deals with Plasmepsin V (Plasmodium falciparum (isolate 3D7)) (UniProt Q8I6Z5). Briefly: (§1) Inhibition of Plasmodium falciparum […] plasmepsin-5 using DABCYL-GNKRTLAQKQG-EDANS as substrate measured every 15 mins of 75 mins by fluorescence assay.
Sequence of Plasmepsin V (Plasmodium falciparum (isolate 3D7)) (Q8I6Z5 whole entry, looked up): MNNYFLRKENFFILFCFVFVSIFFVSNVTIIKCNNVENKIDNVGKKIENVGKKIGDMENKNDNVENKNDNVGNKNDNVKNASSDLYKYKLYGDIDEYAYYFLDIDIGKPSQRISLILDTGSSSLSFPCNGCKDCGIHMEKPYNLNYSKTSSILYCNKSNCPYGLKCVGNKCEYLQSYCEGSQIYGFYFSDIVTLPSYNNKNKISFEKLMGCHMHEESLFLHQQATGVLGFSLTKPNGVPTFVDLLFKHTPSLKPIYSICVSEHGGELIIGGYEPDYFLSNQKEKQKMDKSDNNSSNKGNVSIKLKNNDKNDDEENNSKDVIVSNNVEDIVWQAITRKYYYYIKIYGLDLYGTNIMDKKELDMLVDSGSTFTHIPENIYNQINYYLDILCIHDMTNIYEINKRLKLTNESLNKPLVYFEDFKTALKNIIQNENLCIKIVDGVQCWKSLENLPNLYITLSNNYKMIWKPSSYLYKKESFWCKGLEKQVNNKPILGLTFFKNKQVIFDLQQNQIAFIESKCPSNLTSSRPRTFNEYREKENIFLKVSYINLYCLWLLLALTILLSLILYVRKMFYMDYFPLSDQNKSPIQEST
In data set [5] the test system is Plasmodium falciparum. Briefly: Antimalarial activity against chloroquine-sensitive Plasmodium falciparum 3D7 infected in […] after 48 hrs by SYBR Green I-based fluorescence method. In kind it is functional, organism-based.
The target of a further data set is T1, Cytochrome P450 1A2 (Homo sapiens, UniProt P05177).
T1 sequence (P05177 whole entry): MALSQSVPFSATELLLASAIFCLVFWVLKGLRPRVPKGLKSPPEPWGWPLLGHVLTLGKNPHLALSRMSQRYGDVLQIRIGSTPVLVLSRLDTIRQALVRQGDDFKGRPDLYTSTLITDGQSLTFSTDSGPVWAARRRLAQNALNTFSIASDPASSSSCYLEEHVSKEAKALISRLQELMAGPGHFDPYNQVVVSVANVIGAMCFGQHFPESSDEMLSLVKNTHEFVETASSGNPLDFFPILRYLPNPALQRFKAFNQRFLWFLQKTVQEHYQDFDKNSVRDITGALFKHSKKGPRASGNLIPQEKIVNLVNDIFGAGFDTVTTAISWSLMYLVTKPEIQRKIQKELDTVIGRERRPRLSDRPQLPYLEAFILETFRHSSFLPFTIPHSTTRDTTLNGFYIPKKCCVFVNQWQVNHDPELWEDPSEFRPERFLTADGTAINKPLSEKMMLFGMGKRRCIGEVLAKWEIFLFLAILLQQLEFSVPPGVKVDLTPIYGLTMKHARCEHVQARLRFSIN
Briefly: Inhibition of human recombinant CYP1A2 after 30 mins. In kind it is ADME. The settings on record: recombinant enzyme, 0.5 h.

Data set [6] concerns Liver microsome. The data set can be described thus: Metabolic stability in human liver microsomes at 1 uM after 5 to 30 mins. In kind it is ADME. A general note: Liver microsomes are vesicles of endoplasmic reticulum, rich in cytochrome P450 enzymes.
In the next data set the target is Cytochrome P450 3A4 (Homo sapiens, UniProt P08684). The data set can be described thus: Inhibition of human recombinant CYP3A4 after 30 mins. It counts as ADME. The settings on record: recombinant enzyme, 0.5 h.
Sequence of Cytochrome P450 3A4 (P08684 whole entry): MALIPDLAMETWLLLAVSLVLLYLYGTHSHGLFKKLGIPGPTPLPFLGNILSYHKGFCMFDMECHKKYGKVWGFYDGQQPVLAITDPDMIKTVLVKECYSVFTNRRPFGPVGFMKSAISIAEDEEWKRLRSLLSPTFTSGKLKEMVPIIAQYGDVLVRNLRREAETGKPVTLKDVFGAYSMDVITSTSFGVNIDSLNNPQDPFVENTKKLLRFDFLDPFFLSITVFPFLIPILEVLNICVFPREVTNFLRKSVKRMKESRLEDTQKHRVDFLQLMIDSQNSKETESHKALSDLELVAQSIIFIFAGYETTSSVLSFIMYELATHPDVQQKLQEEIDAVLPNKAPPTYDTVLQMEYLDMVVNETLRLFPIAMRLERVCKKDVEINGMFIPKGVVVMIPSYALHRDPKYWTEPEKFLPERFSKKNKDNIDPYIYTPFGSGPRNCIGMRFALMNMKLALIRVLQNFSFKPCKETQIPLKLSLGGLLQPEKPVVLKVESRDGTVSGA
The test system of data set [7] is Liver microsome. Briefly: Metabolic stability in rat liver microsomes at 1 uM after 5 to 30 mins. It counts as ADME.
The subject of data set [8] is Plasmodium falciparum. Briefly: Antimalarial activity against chloroquine and pyrimethamine-resistant Plasmodium falciparum Dd2 infected in […] after 48 hrs by SYBR Green I-based fluorescence method. It counts as functional. The settings on record: Dd2, 48 h.
The nature of data set [9]: Metabolic stability in mouse liver microsomes at 1 uM after 5 to 30 mins. It counts as ADME, Microsome.
The target in a further data set is Cytochrome P450 2C9 (Homo sapiens, UniProt P11712). The data set can be described thus: Inhibition of human recombinant CYP2C9 after 30 mins. The settings on record: recombinant enzyme, 0.5 h. It counts as ADME.
Sequence of Cytochrome P450 2C9 (P11712 whole entry): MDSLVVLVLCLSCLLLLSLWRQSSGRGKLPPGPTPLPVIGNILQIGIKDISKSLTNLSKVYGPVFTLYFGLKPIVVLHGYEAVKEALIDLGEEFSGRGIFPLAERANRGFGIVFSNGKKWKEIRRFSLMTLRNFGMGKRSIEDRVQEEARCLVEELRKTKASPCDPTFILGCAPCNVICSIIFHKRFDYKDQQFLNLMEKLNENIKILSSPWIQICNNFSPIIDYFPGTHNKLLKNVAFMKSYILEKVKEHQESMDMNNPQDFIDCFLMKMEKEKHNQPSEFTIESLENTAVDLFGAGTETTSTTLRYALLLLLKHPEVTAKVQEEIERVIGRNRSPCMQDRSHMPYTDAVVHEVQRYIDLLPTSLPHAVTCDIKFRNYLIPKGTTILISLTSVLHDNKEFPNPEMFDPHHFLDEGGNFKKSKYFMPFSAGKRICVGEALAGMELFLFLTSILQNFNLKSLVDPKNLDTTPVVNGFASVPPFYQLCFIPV
Data set [10] can be described thus: Selectivity ratio of IC50 for human BACE1 to IC50 for Plasmodium falciparum plasmepsin-2.
In another data set the target is Cytochrome P450 2C19 (Homo sapiens, UniProt P33261). Briefly: Inhibition of human recombinant CYP2C19 after 30 mins. It counts as ADME. Conditions: recombinant enzyme, 0.5 h.
Sequence of Cytochrome P450 2C19 (P33261 whole entry): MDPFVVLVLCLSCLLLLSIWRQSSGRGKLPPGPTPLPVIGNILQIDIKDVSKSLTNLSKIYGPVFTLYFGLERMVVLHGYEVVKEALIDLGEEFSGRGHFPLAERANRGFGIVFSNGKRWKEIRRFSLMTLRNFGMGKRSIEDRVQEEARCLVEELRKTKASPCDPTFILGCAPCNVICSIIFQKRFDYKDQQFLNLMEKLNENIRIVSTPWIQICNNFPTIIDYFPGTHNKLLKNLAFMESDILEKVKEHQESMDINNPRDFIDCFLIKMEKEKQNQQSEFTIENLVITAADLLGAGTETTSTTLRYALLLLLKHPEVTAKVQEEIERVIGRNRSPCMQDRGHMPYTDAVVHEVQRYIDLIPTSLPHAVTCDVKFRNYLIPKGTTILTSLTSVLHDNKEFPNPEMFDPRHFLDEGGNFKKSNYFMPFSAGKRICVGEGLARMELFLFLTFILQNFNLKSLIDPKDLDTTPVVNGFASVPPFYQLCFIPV
The next data set deals with Mus musculus. The data set can be described thus: Toxicity in Plasmodium chabaudi ASS infected NIH mouse assessed as survival at 10 to 300 mg/kg, po qd for 4 days. In kind it is organism-based. The arrangement: dose 10-300 mg/kg, route oral. Conditions: in vivo, 96 h.
Data set [11] concerns Plasmodium chabaudi. The data set can be described thus: Antimalarial activity against Plasmodium chabaudi ASS infected in NIH mouse assessed as inhibition of parasitemia at 100 mg/kg, po qd for 4 days. In kind it is functional. The settings on record: 96 h. The procedure, abridged:
(§2)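 Mice infected with P. chabaudi were given oral doses once daily for four days, starting four hours after infection. Parasitemia was read on Day 4 postinoculation and expressed as percent inhibition of parasitemia.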

The next data set relates to HepG2. The data set can be described thus: Cytotoxicity against human HepG2 cells after 72 hrs. It counts as cell-based. The settings on record: hepg2, 72 h.
Data set [12] relates to Plasmodium falciparum. Briefly: Antimalarial activity against chloroquine-sensitive Plasmodium falciparum 3D7 infected in […] after 72 hrs by SYBR Green I-based fluorescence method. In kind it is functional, organism-based. The settings on record: 3D7, 72 h.
Data set [13] has as its system Plasmodium chabaudi. Briefly: Antimalarial activity against Plasmodium chabaudi ASS infected in NIH mouse assessed as inhibition of parasitemia at 4.5 mg/kg, po qd for 4 days. In kind it is functional. The settings on record: 96 h. The procedure, abridged: as §2
For the next data set, the target named is Plasmepsin V (Plasmodium falciparum (isolate 3D7), UniProt Q8I6Z5). Described as §1.
Sequence of Plasmepsin V (Q8I6Z5 whole entry): as the sequence (Q8I6Z5 whole entry, looked up) above
Data set [14] deals with Plasmodium falciparum. Briefly: Antimalarial activity against Plasmodium falciparum. In kind it is functional, organism-based.

The source made the active and inactive calls. The rule behind the calls is not given here. A value given as a limit tells only on which side of the number the result lay.

Sequence of Cytochrome P450 2D6 (P10635 whole entry): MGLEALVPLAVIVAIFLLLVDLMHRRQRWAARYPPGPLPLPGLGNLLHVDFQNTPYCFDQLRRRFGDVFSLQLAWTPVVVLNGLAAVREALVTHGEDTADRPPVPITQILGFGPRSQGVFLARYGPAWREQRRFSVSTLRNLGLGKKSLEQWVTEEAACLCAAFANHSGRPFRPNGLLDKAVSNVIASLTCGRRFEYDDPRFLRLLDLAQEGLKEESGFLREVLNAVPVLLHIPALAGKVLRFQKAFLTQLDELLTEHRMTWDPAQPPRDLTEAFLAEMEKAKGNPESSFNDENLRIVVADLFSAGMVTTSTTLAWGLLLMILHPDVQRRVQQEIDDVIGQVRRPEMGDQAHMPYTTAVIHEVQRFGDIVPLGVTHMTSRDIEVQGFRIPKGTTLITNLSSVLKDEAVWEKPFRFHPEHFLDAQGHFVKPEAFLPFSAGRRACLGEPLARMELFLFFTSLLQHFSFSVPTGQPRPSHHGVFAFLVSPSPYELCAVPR

The term IC50 denotes the point on the concentration scale where inhibition reaches its midpoint. A low value points to greater potency in that assay. Usually inhibition in vivo stands for how much of the control response was suppressed. In the case of `COc1ccc(C2(c3ccc(OC)cc3)NC(=N)N(C3CCCCC3)C2=O)cc1`, the “inhibition (INH)” value is given as “Not Active” at Cytochrome P450 2D6; 100% with Plasmodium chabaudi [2]; “Not Active” on Cytochrome P450 1A2; “Active” on Cytochrome P450 3A4; “Not Active” at Cytochrome P450 2C9; “Not Active” at Cytochrome P450 2C19. The results for the Ratio IC50 in [1], in data set [3] and in data set [10] were more than 1000, 300 and more than 1000, respectively. Further, the inhibition entry in data set [4] is “inactive”. The inhibition entry in the data set with Plasmodium falciparum [5] was “Active”. Besides, the Stability result (in the data set on Liver microsome [6]; in the data set on Liver microsome [7]; in [9]) was “Stable” each time. Further, the IC50 in the data set with Plasmodium falciparum [8] amounted to 480 nM; in the data set with Plasmodium falciparum [12], 463 nM. The Activity result with Mus musculus is “Non-toxic”; in the data set on HepG2 it was “Toxic”. In the data set on Plasmodium chabaudi [11], the inhibition in vivo at 100 mg/kg turned out to be 89%.
As to `CCN(CC)CCCC(C)Nc1ccnc2cc(Cl)ccc12` (stereo not drawn) [CHLOROQUINE], the inhibition in vivo at 4.5 mg/kg in the data set on Plasmodium chabaudi [13] amounted to 100%.
On to `CCC(CN1C(=N)NC(c2ccccc2)(c2ccccc2)C1=O)c1ccccc1` (racemic), for which the IC50 amounted to 977 nM on Plasmepsin V, 140 nM with Plasmodium falciparum [14] and 2760 nM with Plasmodium falciparum [12].
